Hits are enriched below; roughly 4.3% of the tested compounds scored in any of these assays.
Rin1 Abl inh: blocks binding of human Rin1 to Abl | P00519+Q13671 | 360,000 tested, 0.4% active | inhibition, % at 7.35 µM | TR-FRET Rin1/Abl binding, biochemical; in the data active = inhibition above about 5%, passing the limit was not always enough
PREPL inhibitor: inhibitors of human prolyl oligopeptidase-like enzyme PREPL; AID 2751; recombinant PREPL, fluorescence polarization activity-based probe; Q4J6C6; inhibition, % at 5.96 µM; 320,000 tested, 0.68% active; in the data active = inhibition above about 43%;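 note: 0% = enzyme with DMSO and 100% = wells lacking enzyme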
SUMO HTRF inh: blocks human SUMOylation mediated by UBC9 | inhibition, % at 35 µM | 290,000 tested, 0.36% active | P63279 | HTRF SUMOylation assay, SAE1/SAE2 + UBC9, in vitro; in the data active = inhibition above about 50%, passing the limit was not always enough
Target sequence (P63279 whole entry, looked up): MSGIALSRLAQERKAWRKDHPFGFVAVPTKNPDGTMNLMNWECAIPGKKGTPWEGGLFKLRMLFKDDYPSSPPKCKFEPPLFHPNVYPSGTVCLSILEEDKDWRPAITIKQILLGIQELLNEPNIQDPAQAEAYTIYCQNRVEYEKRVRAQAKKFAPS
UBC13 inh: blocks human UBC13 polyubiquitin chain formation. P61088. TR-FRET. inhibition, % at 20 µM. 330,000 tested, 0.47% active; in the data active = inhibition above about 45%, passing the limit was not always enough
ALR inh: human ALR oxidase inhibition via reduced H2O2 | P55789 | purified ALR, DTT oxidation, H2O2 HRP-luminol luminescence | inhibition, % (concentration not given with the values) | 290,000 tested, 3.8% active;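 active = mean replicate inhibition above about 79%, with every replicate also reaching it, limit read from the data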
RBBP9 inhibitor: blocks human serine hydrolase RBBP9; AID 1515; inhibition, % at 7.94 µM; 220,000 tested, 0.2% active; recombinant RBBP9, FP-Rh probe fluorescence polarization; O75884;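 active = inhibition above the campaign mean of all tested compounds plus 3 SD, cut at about 14% in these data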;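 note: plate controls were DMSO wells with RBBP9 for no effect and wells lacking RBBP9 protein for full effect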
Target sequence (O75884 whole entry, looked up): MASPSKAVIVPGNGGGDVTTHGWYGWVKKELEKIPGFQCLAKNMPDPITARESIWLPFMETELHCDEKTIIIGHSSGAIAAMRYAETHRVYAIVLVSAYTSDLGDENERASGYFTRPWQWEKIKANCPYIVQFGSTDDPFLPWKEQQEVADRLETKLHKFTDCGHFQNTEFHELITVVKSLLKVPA
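system = RBBP9 protein | input = RBBP9 at 2.5 µM in dispensed solution, before mixing | measured by = fluorescence polarization (mP), excitation 525 nm, emission 598 nm | incubation = enzyme-compound preincubation 30 min, then probe labeling 45 min, 25 °C | buffer or medium = Tris-NaCl-Pluronic buffer, pH 8.0 | compound = single dose 7.94 µM | also added = FP-Rh probe, 375 nM dispensing solution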
Active calls of the source: *; . = not tested or not shown.

SMILES | Rin1 Abl inh | PREPL inhibitor | SUMO HTRF inh | UBC13 inh | ALR inh | RBBP9 inhibitor
Cc1oc(-c2ccccc2F)nc1CS(=O)CC(=O)NC1CC1 (centres undefined) | 1 | -1 | 9 | 0 | 99* | .
Cc1cc(=O)n2[nH]c(Nc3cccc(Cl)c3)nc2n1 | 0 | 5 | . | -6 | -1 | .
Cc1sc(N)nc1-c1ccc2c(c1)OCCO2 | -10 | -3 | -2 | -6 | 59 | .
O=C(O)CNC(=O)/C=C/c1ccc(Cl)cc1Cl | 2 | -2 | 5 | -5 | -7 | -10
Cn1c(NCc2cccnc2)nc2cc(-c3cccc(C(F)(F)F)c3)sc2c1=O | -5 | . | . | . | . | .
Cc1[nH]c(C)c(S(=O)(=O)NCc2ccc(F)cc2)c1C(=O)N1CCCCC1 | 0 | 5 | -5 | 5 | 4 | .
O=C(NCCc1ccc(O)cc1)c1ccc(Cl)cc1 | 0 | 2 | -21 | 6 | 79* | 0
Clc1ccc(Nc2nc(-c3ccncc3)cs2)cc1 | 2 | 11 | . | -2 | -2 | -6
Cc1cc(C)n2nc(C(=O)N3CCN(c4ccc([N+](=O)[O-])cc4)CC3)nc2n1 | -1 | 16 | 8 | -28 | 97* | 5
COc1ccc(NC(=O)N(C)C[C@H]2Oc3c(NC(=O)C4CC4)cccc3C(=O)N([C@H](C)CO)C[C@@H]2C)cc1 | -1 | 14 | . | 5 | -3 | .
CC(NC(=O)c1cccc(N(C)C)c1)c1ccc(-n2ccnc2)cc1 (centres undefined) | -3 | 8 | 20 | -1 | 98* | .
CCn1c(N)c(C(=O)N2CCOCC2)sc1=S | -5 | 3 | -12 | 2 | 98* | -3
N=c1c2ccccc2nnn1-c1ccc(C(F)(F)F)cc1 | 2 | 8 | 8 | -5 | -6 | -10
CCC(=O)NC(c1ccco1)c1cc(Cl)c2cccnc2c1O (centres undefined) | 7 | 17 | 5 | -22 | 18 | -9
COc1cccc(NC(=O)c2cc(OC)c(OC)c(OC)c2Br)c1 | 2 | -5 | 8 | -16 | 97* | -7
O=c1[nH]c2ccc(S(=O)(=O)Nc3ccccc3O)cc2[nH]1 | 4 | 4 | -2 | -3 | 93* | .
COc1cccc(N2CCN(CC(=O)NC(C)c3ccccc3)CC2)c1 (centres undefined) | 0 | . | 13 | -6 | 81* | .
COc1cc(NC(=O)CSc2nc3[nH]c(=O)cc(O)c3s2)cc(OC)c1OC | 2 | 2 | . | -1 | 99* | .
CCN1C(=O)C(CC(=O)NCCc2ccccc2)N(NC(=O)c2ccc(Br)cc2)C1=S (centres undefined) | 1 | . | . | . | . | .
O=C(NN=Cc1c[nH]c2ccccc12)NN=Cc1c[nH]c2ccccc12 | 2 | . | . | . | . | .
COc1ccc(C(=O)N2CCCC(Nc3ccc(C)c(C)c3)C2)cc1 (centres undefined) | 2 | 15 | 6 | 10 | 98* | .
O=C(CC(C(=O)N1CCc2ccccc21)n1ccnc1)NCc1cccnc1 (centres undefined) | 5 | 10 | 12 | 0 | . | -4
Cc1cccc(C)c1NC(=O)CSc1nnc(C)c(=O)[nH]1 | -4 | -6 | 10 | 5 | -5 | 3
CC(=NNC(=S)N1CC2CCC(CC2)C1)c1ccncn1 | 3 | . | . | . | . | .
C=CCN=C1CCCc2c1[nH]c1ccc(C)cc21 | 1 | 3 | 23 | 18 | . | -5
SMILES | Rin1 Abl inh | PREPL inhibitor | SUMO HTRF inh | UBC13 inh | ALR inh | RBBP9 inhibitor
CCOC(=O)C1CCN(C(=O)CS(=O)Cc2nc(-c3ccc(C)cc3)oc2C)CC1 (centres undefined) | 3 | -2 | 1 | -2 | 100* | -10
Cc1ccc(NC(=O)CSc2nc3ccc(Nc4nc(N5CCOCC5)nc(N5CCOCC5)n4)cc3s2)cc1 | -1 | . | 11 | -18 | -5 | .
O=C(COc1cccc2cccnc12)N1CCc2ccccc21 | -3 | -3 | 4 | 0 | . | 1
O=c1c2c([N+](=O)[O-])cc([N+](=O)[O-])cc2sn1-c1ccc(Br)cc1 | -1 | 9 | 21 | -20 | -7 | 17*
O=C(NNC1=C(C(=O)C(F)(F)F)CCC1)c1ccccc1O | -1 | -5 | 4 | -27 | 87* | 1
CCN(CC(=O)Nc1c(F)cccc1F)C(=O)c1ccc(OC)c(S(=O)(=O)NC2CCCC2)c1 | -3 | . | . | . | . | .
Cc1csc(=Nc2cccnc2)n1CC1CCCCC1 | 2 | 13 | 14 | -4 | 99* | -5
COc1cc(CNn2cn[nH]c2=S)cc(Cl)c1OCc1ccc(F)cc1 | 0 | 8 | -7 | 6 | 97* | -7
COc1ccccc1NC(=O)CSCC(N)=O | 2 | 13 | 14 | 6 | 94* | -3

Screens (PubChem)
